In brackets after ≈: the same amount, converted by molar mass.
System: Mythimna separata
Experiment: Larvicidal activity against Oriental armyworm
Format: functional
Summary of the method: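 Oriental armyworm (Mythimna separata) larvae dosed by foliar application. Each treatment run in triplicate. LC50 derived by Probit analysis. Reference insecticides were tested under the same conditions.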

SMILES	LC50 [µg/mL]
Cc1ccc(C(=O)N(NC(=O)c2ccc3c(c2Cl)CCCO3)C(C)(C)C)cc1	5.57 (≈ 13.9 µM)
CC(C)(C)N(NC(=O)c1ccc2c(c1Cl)CCCO2)C(=O)c1ccc([N+](=O)[O-])cc1Cl	8.47 (≈ 18.2 µM)
CC(C)(C)N(NC(=O)c1ccc2c(c1Cl)CCCO2)C(=O)c1ccc(Cl)cc1	4.06 (≈ 9.64 µM)
COc1ccccc1C(=O)N(NC(=O)c1ccc2c(c1Cl)CCCO2)C(C)(C)C	10.1 (≈ 24.2 µM)
CC(C)(C)N(NC(=O)c1ccc2c(c1Cl)CCCO2)C(=O)c1ccc(F)cc1F	5.69 (≈ 13.5 µM)
CC(C)(C)N(NC(=O)c1ccc2c(c1Cl)CCCO2)C(=O)c1cccc(Cl)c1	5.98 (≈ 14.2 µM)
CC(C)(C)N(NC(=O)c1ccc2c(c1Cl)CCCO2)C(=O)c1ccc(Cl)cc1[N+](=O)[O-]	2.73 (≈ 5.85 µM)
COc1cc(C(=O)N(NC(=O)c2ccc3c(c2Cl)CCCO3)C(C)(C)C)cc(OC)c1OC	42.7 (≈ 89.4 µM)
CC(C)(C)N(NC(=O)c1ccc2c(c1Cl)CCCO2)C(=O)c1c(Cl)cc(C(F)(F)F)cc1Cl	> 500
Cc1cc(C)c(C(=O)N(NC(=O)c2ccc3c(c2Cl)CCCO3)C(C)(C)C)c(C)c1	> 500
CC(C)(C)N(NC(=O)c1ccc2c(c1Cl)CCCO2)C(=O)c1ccccc1[N+](=O)[O-]	6.54 (≈ 15.1 µM)
CC(C)(C)N(NC(=O)c1ccc2c(c1Cl)CCCO2)C(=O)c1ccccc1F	4.75 (≈ 11.7 µM)
CC(C)(C)N(NC(=O)c1ccccc1)C(=O)c1ccccc1 [RH-5849]	24.4 (≈ 82.3 µM)
Cc1ccc(C(=O)N(NC(=O)c2ccc3c(c2Cl)CCCO3)C(C)(C)C)c(C)c1	6.14 (≈ 14.8 µM)
Cc1cc(C)cc(C(=O)N(NC(=O)c2ccc3c(c2Cl)OCCO3)C(C)(C)C)c1	1.4 (≈ 3.36 µM)
CC(C)(C)N(NC(=O)c1ccc2c(c1Cl)CCCO2)C(=O)c1ccc(I)cc1	43.5 (≈ 84.9 µM)
CC(C)(C)N(NC(=O)c1ccc2c(c1Cl)CCCO2)C(=O)c1ccccc1Cl	10.8 (≈ 25.5 µM)

SMILES	LC50 [µg/mL]
CC(C)(C)N(NC(=O)c1ccc2c(c1Cl)CCCO2)C(=O)c1ccc([N+](=O)[O-])cc1	29.7 (≈ 68.8 µM)
COc1ccc(C(=O)N(NC(=O)c2ccc3c(c2Cl)CCCO3)C(C)(C)C)cc1OC	19.8 (≈ 44.2 µM)
CCOc1ccc(C(=O)N(NC(=O)c2ccc3c(c2Cl)CCCO3)C(C)(C)C)cc1	215 (≈ 500 µM)
Cc1cc(C)cc(C(=O)N(NC(=O)c2ccc3c(c2C)OCCO3)C(C)(C)C)c1	1.4 (≈ 3.53 µM)
COc1cccc(C(=O)N(NC(=O)c2ccc3c(c2Cl)CCCO3)C(C)(C)C)c1	11.4 (≈ 27.3 µM)
CC(C)(C)N(NC(=O)c1ccc2c(c1Cl)CCCO2)C(=O)c1ccc(Cl)cc1Cl	4.11 (≈ 9.02 µM)
COc1ccc(C(=O)N(NC(=O)c2ccc3c(c2Cl)CCCO3)C(C)(C)C)cc1	25.1 (≈ 60.1 µM)
Cc1ccccc1C(=O)N(NC(=O)c1ccc2c(c1Cl)CCCO2)C(C)(C)C	31.3 (≈ 78.1 µM)
CC(C)(C)N(NC(=O)c1ccc2c(c1Cl)CCCO2)C(=O)c1cccc(I)c1	30.2 (≈ 58.9 µM)
CC(C)(C)N(NC(=O)c1ccc2c(c1Cl)CCCO2)C(=O)c1cccc([N+](=O)[O-])c1	399 (≈ 924 µM)
CC(C)(C)N(NC(=O)c1ccc2c(c1Cl)CCCO2)C(=O)c1ccccc1	5 (≈ 12.9 µM)
CCc1ccc(C(=O)NN(C(=O)c2cc(C)cc(C)c2)C(C)(C)C)cc1 [TEBUFENOZIDE]	1.59 (≈ 4.51 µM)
Cc1cccc(C(=O)N(NC(=O)c2ccc3c(c2Cl)CCCO3)C(C)(C)C)c1	2.78 (≈ 6.93 µM)
CC(C)(C)N(NC(=O)c1ccc2c(c1Cl)CCCO2)C(=O)c1cc(Cl)cc(Cl)c1	4.11 (≈ 9.02 µM)
Cc1cc(C)cc(C(=O)N(NC(=O)c2ccc3c(c2Cl)CCCO3)C(C)(C)C)c1 [N'-TERT-BUTYL-N'-(3,5-DIMETHYLBENZOYL)-N-5-CHLORO-6-CHROMANECARBOHYDRAZIDE]	2.25 (≈ 5.42 µM)
CC(C)(C)N(NC(=O)c1ccc2c(c1Cl)CCCO2)C(=O)c1c(Cl)cc(Cl)cc1Cl	> 500
